A short description of test [1]: Antitumor activity against mouse B16 melanoma cells, calculated as average change in body weight from onset to termination of therapy. In kind it is functional. In a few lines:
(§1)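 Tumor-bearing mice in groups of five, dosed i.p. daily for 6 days from 24 h post-implantation with suspensions in Tween 80/isotonic saline at 10-150 mg/kg per day; vehicle controls run alongside. Mice weighed during the experiment. Average percent body-weight change from onset to termination of therapy was taken as the toxicity index, reported at the optimal-survival dose.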

Test [2] is filed under the species Mus musculus. In words: Antitumor activity against B16 melanoma cells in mice. Activity is expressed as optimal effective dose. In kind it is functional. In short, it runs like this:
(§2)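 Transplanted tumor in mice, given i.p. once daily for 6 consecutive days starting 24 h after implantation. Doses span 10-150 mg/kg per day as fine suspensions homogenized in a few drops of 20% aqueous Tween 80 and made up with isotonic saline. Groups of five; vehicle-injected tumor-bearing controls. %T/C = mean survival time treated/control × 100. Value is the daily dose giving maximum %T/C.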

The subject of test [3] is L1210. Put plainly: Antitumor activity against L1210 leukemia cells in mice, activity is expressed as optimal effective dose. The format is functional, Mus musculus. In a few lines: as §2
The species entered for test [4] is Mus musculus. Put plainly: Antitumor activity against L1210 leukemia cells in mice calculated as average change in body weight from onset to termination of therapy. The format is functional. In short, it runs like this:
as §1

For test [5], the species on record is Mus musculus. In words: Antitumor activity against L1210 leukemia cells in mice (activity expressed as average survival time of treated/control animals x 100). The format is functional. In a few lines: (§3)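 Compound given ip as a fine suspension (homogenized in drops of 20% aqueous Tween 80, made to volume with isotonic saline) at 10-150 mg/kg per day, once daily for 6 consecutive days starting 24 h after implantation. Vehicle-injected tumor-bearing controls were included. Read-out was survival time; body-weight change over therapy was the toxicity indicator.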

Test [6] in a line: Antitumor activity against B16 melanoma cells in mice, activity is expressed as average survival time of treated/control animals x 100. In kind it is functional, Mus musculus. In short, it runs like this: as §3

These results are taken from ChEMBL document CHEMBL1123555, “1,2-Bis(sulfonyl)hydrazines. 3. Effects of structural modification on antineoplastic activity” (1987).

For the molecule `Cc1ccc(S(=O)(=O)N(C)NS(=O)(=O)c2ccc([N+](=O)[O-])cc2)cc1`, the Weight change in test [1] is 1.4%. Besides, the Dose in test [2] came to 100 mg/kg.

In the case of `Cc1ccc(S(=O)(=O)NN(C)S(=O)(=O)Cc2ccccc2)cc1`, the Weight change in test [1] is 1%; in test [4], 0.3%. Also, the Dose worked out at 100 mg/kg in test [3] and 50 mg/kg in test [2]. The molecule further yielded a T/C in test [5] of 126%.

In the case of `Cc1ccc(S(=O)(=O)NN(C)S(=O)(=O)c2ccc(I)cc2)cc1`, the Weight change in test [1] is on record as 1.4%. The molecule also registered a Dose in test [2] of 50 mg/kg.

Turning to `COc1ccc(S(=O)(=O)NN(C)S(=O)(=O)c2ccccc2)cc1`, the Weight change was -5.9% in test [1] and 4.5% in test [4]. Further, the Dose in test [3] and in test [2] was 50 mg/kg in each case.

For the molecule `CN(NS(=O)(=O)Cc1ccccc1)S(=O)(=O)c1ccccc1`, in test [1], the Weight change was 2.2%. In addition, in test [6], the T/C is 186%. In addition, the Dose in test [2] was 100 mg/kg.

Take `CN(NS(C)(=O)=O)S(=O)(=O)c1ccc(I)cc1`: the Weight change in test [1] is recorded as 4%. The same molecule yielded a Dose in test [2] of 40 mg/kg.

For `CN(NS(=O)(=O)c1ccc2ccccc2c1)S(=O)(=O)c1ccc(Cl)cc1`, the Weight change is -4% in test [1] and 9% in test [4]. For the same molecule, the values for the Dose in test [3] and in test [2] were 100 mg/kg and 50 mg/kg, respectively.

In the case of `CN(NS(C)(=O)=O)S(=O)(=O)c1ccc2ccccc2c1`, the Weight change in test [1] is on record as 1.4%. This molecule gave a T/C in test [6] of 193%. This molecule also had a Dose in test [2] of 20 mg/kg.

For the molecule `CN(NS(C)(=O)=O)S(=O)(=O)c1ccc(Cl)cc1`, the results for the Weight change in test [1] and in test [4] were -1.4% and 5.3%, respectively. Also, the Dose in test [3] and in test [2] was 20 mg/kg throughout.

In the case of `CN(NS(=O)(=O)c1ccc(Cl)cc1)S(=O)(=O)c1ccc(Cl)cc1`, the Weight change in test [1] was 4.8%; in test [4], 1.3%. In addition, the figures for the Dose in test [3] and in test [2] were 150 mg/kg and 50 mg/kg, respectively. This molecule came in with a T/C in test [6] of 163%.

For the molecule `COc1ccc(S(=O)(=O)N(C)NS(=O)(=O)c2ccc(C)cc2)cc1`, the Weight change in test [1] is listed as -14%; in test [4], 9.8%. For the same molecule, the Dose turned out to be 150 mg/kg in test [3] and 100 mg/kg in test [2].

In the case of `Cc1ccc(S(=O)(=O)NN(C)S(=O)(=O)c2ccc(Cl)cc2)cc1`, the Weight change in test [1] is on record as -0.4%; in test [4], 5.5%. In addition, the Dose was 100 mg/kg in test [3] and 50 mg/kg in test [2].

As for `CN(NS(=O)(=O)c1ccc2ccccc2c1)S(=O)(=O)c1ccccc1`, in test [1], the Weight change is 2.5%. Also, the Dose in test [2] was found to be 50 mg/kg.

`CN(NS(=O)(=O)c1ccc(Br)cc1)S(=O)(=O)c1ccccc1`: the Weight change in test [1] is -1.6%. Further, the Dose in test [2] came to 50 mg/kg.

Take `CN(NS(=O)(=O)Cc1ccccc1)S(=O)(=O)Cc1ccccc1`: the Weight change in test [1] is recorded as -17.1%. This molecule also showed a Dose in test [2] of 150 mg/kg.

In the case of `CCS(=O)(=O)NN(C)S(=O)(=O)c1ccc(Cl)cc1`, the Weight change in test [1] is -0.1%. For the same molecule, the Dose in test [2] is 10 mg/kg.

On to `Cc1ccc(S(=O)(=O)N(C)NS(=O)(=O)c2ccc(Cl)cc2)cc1`, for which the Weight change in test [1] was 2.9%; in test [4], 3.7%. The Dose in test [3] and in test [2] was 50 mg/kg in each case.

In the case of `Cc1ccc(S(=O)(=O)NN(C)S(=O)(=O)c2ccc3ccccc3c2)cc1`, the Dose in test [3] stood at 75 mg/kg. Further, in test [4], the Weight change is on record as 8.6%. The molecule also returned a T/C in test [5] of 120%.

For `CCS(=O)(=O)NN(C)S(=O)(=O)c1ccc(I)cc1`, in test [1], the Weight change is recorded as 5.2%. The molecule further returned a T/C in test [6] of 177%. The molecule further registered a Dose in test [2] of 30 mg/kg.

For `CN(NS(=O)(=O)/C=C/c1ccccc1)S(=O)(=O)c1ccc(Cl)cc1`, the Weight change in test [1] is reported as 1.1%. Also, the Dose in test [2] turned out to be 50 mg/kg.

As for `COc1ccc(S(=O)(=O)NN(C)S(=O)(=O)c2ccc(OC)cc2)cc1`, the Weight change in test [1] is recorded as -2.4%. The values for the Dose in test [3] and in test [2] were 50 mg/kg and 100 mg/kg, respectively. This molecule registered a T/C in test [6] of 191%.

`CCS(=O)(=O)NN(C)S(=O)(=O)c1ccc(C)cc1`: the values for the Weight change in test [1] and in test [4] were -1.1% and -2.6%, respectively. In addition, the Dose in test [3] came out at 30 mg/kg; in test [2] it was 50 mg/kg. In test [5], this molecule registered a T/C of 162%.

As to `CN(NS(=O)(=O)c1ccc(Cl)cc1)S(=O)(=O)c1ccccc1`, the Weight change is -2.9% in test [1] and 14.6% in test [4]. In addition, the figures for the Dose in test [3] and in test [2] were 50 mg/kg and 100 mg/kg, respectively.

As for `COc1ccc(S(=O)(=O)N(C)NS(=O)(=O)c2ccccc2)cc1`, the figures for the Weight change in test [1] and in test [4] were 4.7% and -3.9%, respectively. The Dose in test [3] and in test [2] was 100 mg/kg each time. The T/C in test [5] worked out at 142%.

For `CN(NS(=O)(=O)c1ccccc1)S(=O)(=O)c1ccc(Cl)cc1`, the values for the Weight change in test [1] and in test [4] were 2.3% and 6.8%, respectively. Besides, the Dose in test [3] and in test [2] was 50 mg/kg each time. The molecule also had a T/C in test [5] of 115%.

Take `COc1ccc(S(=O)(=O)N(C)NS(=O)(=O)c2ccc3ccccc3c2)cc1`: the Weight change in test [1] is given as -0.1%. The molecule also had a Dose in test [2] of 100 mg/kg.

`Cc1ccc(S(=O)(=O)N(C)NS(=O)(=O)c2ccc3ccccc3c2)cc1` came in with a Dose in test [3] of 75 mg/kg. In test [4], the Weight change was 9.3%.

For `CN(NS(=O)(=O)c1ccc2ccccc2c1)S(=O)(=O)Cc1ccccc1`, the Dose in test [3] and in test [2] was 50 mg/kg in each case. For the same molecule, in test [4], the Weight change is on record as 10.3%. The T/C in test [6] was 179%.

Take `COc1ccc(S(=O)(=O)N(C)NS(C)(=O)=O)cc1`: the Weight change in test [1] is on record as -7.5%; in test [4], -6.4%. In addition, the Dose in test [3] and in test [2] was 20 mg/kg throughout.

As for `COc1ccc(S(=O)(=O)NN(C)S(=O)(=O)c2ccc(C)cc2)cc1`, the results for the Weight change in test [1] and in test [4] were 9.1% and 7.8%, respectively. For the same molecule, the Dose in test [3] and in test [2] was 100 mg/kg in each case. Also, the T/C in test [6] is given as 200%.

Molecule `CCS(=O)(=O)NN(C)S(=O)(=O)c1ccc(OC)cc1` registered a Dose in test [3] of 50 mg/kg. For the same molecule, the Weight change in test [4] is on record as -8.7%. Further, the T/C in test [5] worked out at 149%.

On to `COc1ccc(S(=O)(=O)NN(C)S(=O)(=O)Cc2ccccc2)cc1`, for which, in test [1], the Weight change is on record as 0.2%. In test [2], this molecule came in with a Dose of 150 mg/kg.

As to `CN(NS(=O)(=O)c1ccccc1)S(=O)(=O)Cc1ccccc1`, the Weight change in test [1] was -1.5%; in test [4], -3.1%. The Dose in test [3] and in test [2] was 50 mg/kg each time.

As to `Cc1ccc(S(=O)(=O)N(C)NS(=O)(=O)c2ccccc2)cc1`, the Weight change in test [1] is 8.5%; in test [4] it was 2%. For the same molecule, the Dose came out at 50 mg/kg in test [3] and 150 mg/kg in test [2].

For `CN(NS(=O)(=O)c1ccc(Cl)cc1)S(=O)(=O)Cc1ccccc1`, the values for the Weight change in test [1] and in test [4] were 1.4% and 10.2%, respectively. Moreover, the Dose in test [3] and in test [2] was 50 mg/kg each time.

Take `Cc1ccc(S(=O)(=O)NN(C)S(=O)(=O)c2ccccc2)cc1`: the figures for the Weight change in test [1] and in test [4] were 0.8% and 10.7%, respectively. Further, the Dose in test [3] and in test [2] was 50 mg/kg throughout.

In the case of `Cc1ccc(S(=O)(=O)N(C)NS(C)(=O)=O)cc1`, the Weight change in test [1] was -1.9%; in test [4], -7.9%. The Dose amounted to 30 mg/kg in test [3] and 10 mg/kg in test [2].

Regarding `CN(NS(=O)(=O)c1ccccc1)S(=O)(=O)c1ccc2ccccc2c1`, the Weight change is on record as 5.1% in test [1] and 1.8% in test [4]. For the same molecule, the Dose in test [3] came out at 100 mg/kg; in test [2] it was 50 mg/kg.

As for `Cc1ccc(S(=O)(=O)NN(C)S(=O)(=O)c2ccc(C)cc2)cc1`, the Weight change is reported as -2.7% in test [1] and 3.7% in test [4]. Further, the results for the Dose in test [3] and in test [2] were 50 mg/kg and 150 mg/kg, respectively.

Consider `CN(NS(C)(=O)=O)S(=O)(=O)Cc1ccccc1`, for which the figures for the Weight change in test [1] and in test [4] were 1.9% and 6.7%, respectively. Further, the figures for the Dose in test [3] and in test [2] were 20 mg/kg and 30 mg/kg, respectively. In test [5], this molecule gave a T/C of 165%.

For the molecule `CN(NS(=O)(=O)c1ccccc1)S(=O)(=O)c1ccccc1`, the Weight change in test [1] is on record as -2.3%; in test [4] it was -4.8%. Besides, the Dose in test [3] turned out to be 50 mg/kg; in test [2] it was 100 mg/kg. Moreover, the T/C in test [6] was 175%.
